Test results reported in ChEMBL document CHEMBL1136094, “Novel, potent and selective cyclin D1/CDK4 inhibitors: indolo[6,7-a]pyrrolo[3,4-c]carbazoles” (Bioorg Med Chem Lett, 2003).

Tests used:
[1] = biological target: Protein kinase C theta type (Homo sapiens) (UniProt Q04759); assay: Inhibition of Protein kinase C theta at 100 nM; parameters: scale not given: the % may be the effect or the level left
How it was run: (§1)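 Panel of 39 kinases, each tested at 100 and 500 nM inhibitor. […] Activity is expressed as % of control and is the mean of duplicate assays.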

[2] = biological target: 3-phosphoinositide-dependent protein kinase 1 (Homo sapiens) (UniProt O15530); assay: Inhibition of PDK1 kinase at 500 nM; parameters: scale not given: the % may be the effect or the level left
How it was run: (§2)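 Panel profiling of isolated kinases with inhibitor at 100 nM and 500 nM. […] Remaining kinase activity is expressed as % of control and is the mean of duplicate assays.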

[3] = Percent control against SKG at compound concentration of 500 nM; how it was run: as §1
[4] = biological target: Tyrosine-protein kinase CSK (Homo sapiens) (UniProt P41240); assay: Inhibition of Tyrosine-protein kinase CSK at 100 nM; parameters: scale not given: the % may be the effect or the level left; how it was run: as §1
[5] = biological target: Inhibitor of nuclear factor kappa-B kinase subunit beta (Homo sapiens) (UniProt O14920); assay: Inhibition of I-kappa-B-kinase beta at 500 nM; parameters: scale not given: the % may be the effect or the level left; how it was run: as §2
[6] = biological target: Serine/threonine-protein kinase Chk2 (Homo sapiens) (UniProt O96017); assay: Inhibition of Serine/threonine-protein kinase Chk2 at 500 nM; parameters: scale not given: the % may be the effect or the level left; how it was run: as §1
[7] = biological target: Inhibitor of nuclear factor kappa-B kinase subunit beta (Homo sapiens) (UniProt O14920); assay: Inhibition of I-kappa-B-kinase beta at 100 nM; parameters: scale not given: the % may be the effect or the level left; how it was run: as §2
[8] = biological target: Protein kinase C alpha type (Homo sapiens) (UniProt P17252); assay: Inhibition of Protein kinase C alpha at 100 nM; parameters: scale not given: the % may be the effect or the level left; how it was run: as §2
[9] = biological target: RAF proto-oncogene serine/threonine-protein kinase (Homo sapiens) (UniProt P04049); assay: Inhibition of RAF proto-oncogene serine/threonine-protein kinase at 500 nM; parameters: scale not given: the % may be the effect or the level left; how it was run: as §1
[10] = biological target: Cyclin-dependent kinase 4/cyclin D1 (Homo sapiens, UniProt P11802); assay: Inhibitory activity against Cyclin D1-cyclin-dependent kinase 4 in enzymatic assay by measuring phosphorylation of RbING; assay type: protein-complex assay
[11] = biological target: Mitogen-activated protein kinase 10 (Homo sapiens) (UniProt P53779); assay: Inhibition of c-Jun N-terminal kinase 3 at 100 nM; parameters: scale not given: the % may be the effect or the level left; how it was run: as §1
[12] = biological target: Mitogen-activated protein kinase 14 (Homo sapiens, UniProt Q16539); assay: Inhibition of Mitogen-activated protein kinase p38 alpha
[13] = biological target: T1, Casein kinase I (Homo sapiens) (UniProt Q9HCP0+P78368+P48730+P49674+P48729); assay: Inhibition of CK1 kinase at 100 nM; assay type: protein assay; parameters: scale not given: the % may be the effect or the level left; how it was run: as §2
[14] = biological target: Cyclin-dependent kinase 4 (Homo sapiens) (UniProt P11802); assay: Inhibition of Rb phosphorylation at the CDK4 specific Ser780 residue (1 fold increase over control) after 24 hr incubation in HCT116 cells; assay type: functional, cell-based; settings: HCT-116, concentration not given here
[15] = biological target: Tyrosine-protein kinase SYK (Homo sapiens) (UniProt P43405); assay: Inhibition of Syk protein tyrosine kinase at 500 nM; parameters: scale not given: the % may be the effect or the level left; how it was run: as §1
[16] = biological target: Cyclin-dependent kinase 4 (Homo sapiens) (UniProt P11802); assay: Inhibition of Rb phosphorylation at the CDK4 specific Ser780 residue (3 fold increase over control) after 24 hr incubation in HCT116 cells; assay type: functional, cell-based; settings: HCT-116, concentration not given here
[17] = biological target: Dual specificity mitogen-activated protein kinase kinase 7 (Homo sapiens) (UniProt O14733); assay: Inhibition of MKK7-beta kinase at 500 nM; parameters: scale not given: the % may be the effect or the level left; how it was run: as §2
[18] = biological target: Cyclin-dependent kinase 2/cyclin A (Homo sapiens) (UniProt P24941+P20248+P78396); assay: Inhibition of Cyclin A-cyclin-dependent kinase 2 at 500 nM; assay type: protein-complex assay; parameters: scale not given: the % may be the effect or the level left; how it was run: as §2
[19] = biological target: cAMP-dependent protein kinase (PKA) (Homo sapiens, UniProt P22694+P17612+P22612); assay: Inhibitory activity against Protein kinase A (Histone); assay type: protein assay
[20] = biological target: MAP kinase-activated protein kinase 2 (Homo sapiens) (UniProt P49137); assay: Inhibition of mitogen-activated protein kinase-activated protein kinase 2 at 500 nM; parameters: scale not given: the % may be the effect or the level left; how it was run: as §1
[21] = biological target: Tyrosine-protein kinase Fyn (Homo sapiens) (UniProt P06241); assay: Inhibition of Fyn protein kinase at 100 nM; parameters: scale not given: the % may be the effect or the level left; how it was run: as §2
[22] = biological target: CDK3/cyclin E (Homo sapiens) (UniProt P24864+O96020+Q00526); assay: Inhibition of Cyclin E-cyclin-dependent kinase 3 at 500 nM; assay type: protein-complex assay; parameters: scale not given: the % may be the effect or the level left; how it was run: as §2
[23] = biological target: Tyrosine-protein kinase Blk (Homo sapiens) (UniProt P51451); assay: Inhibition of B lymphoid tyrosine kinase at 500 nM; parameters: scale not given: the % may be the effect or the level left; how it was run: as §2
[24] = biological target: T1, Casein kinase I (Homo sapiens); assay: Inhibition of CK1 kinase at 500 nM; assay type: protein assay; parameters: scale not given: the % may be the effect or the level left; how it was run: as §2
[25] = biological target: T2, Cyclin-dependent kinase 5/CDK5 activator 1 (Homo sapiens) (UniProt Q00535+Q15078); assay: Inhibition of Cyclin-dependent kinase 5-p35nck5a at 100 nM; assay type: protein-complex assay; parameters: scale not given: the % may be the effect or the level left; how it was run: as §2
[26] = biological target: Serine/threonine-protein kinase Chk2 (Homo sapiens) (UniProt O96017); assay: Inhibition of Serine/threonine-protein kinase Chk2 at 100 nM; parameters: scale not given: the % may be the effect or the level left; how it was run: as §1
[27] = biological target: Dual specificity mitogen-activated protein kinase kinase 1 (Homo sapiens) (UniProt Q02750); assay: Inhibition of Mitogen activated protein kinase kinase kinase 1 at 100 nM; parameters: scale not given: the % may be the effect or the level left
[28] = biological target: Dual specificity mitogen-activated protein kinase kinase 1 (Homo sapiens) (UniProt Q02750); assay: Inhibition of Mitogen activated protein kinase kinase kinase 1 at 500 nM; parameters: scale not given: the % may be the effect or the level left
[29] = biological target: Tyrosine-protein kinase SYK (Homo sapiens) (UniProt P43405); assay: Inhibition of Syk protein tyrosine kinase at 100 nM; parameters: scale not given: the % may be the effect or the level left; how it was run: as §1
[30] = biological target: Serine/threonine-protein kinase Chk1 (Homo sapiens) (UniProt O14757); assay: Inhibition of Serine/threonine-protein kinase Chk1 at 500 nM; parameters: scale not given: the % may be the effect or the level left; how it was run: as §1
[31] = biological target: Dual specificity mitogen-activated protein kinase kinase 6 (Homo sapiens) (UniProt P52564); assay: Inhibition of mitogen-activated protein kinase kinase 6 at 100 nM; parameters: scale not given: the % may be the effect or the level left; how it was run: as §1
[32] = biological target: T2, Cyclin-dependent kinase 5/CDK5 activator 1 (Homo sapiens); assay: Inhibition of Cyclin-dependent kinase 5-p35nck5a at 500 nM; assay type: protein-complex assay; parameters: scale not given: the % may be the effect or the level left; how it was run: as §2
[33] = biological target: Mitogen-activated protein kinase 10 (Homo sapiens) (UniProt P53779); assay: Inhibition of c-Jun N-terminal kinase 3 at 500 nM; parameters: scale not given: the % may be the effect or the level left; how it was run: as §1
NCI-H460 = assay: In vitro antiproliferative activity against human carcinoma cell line H460 (lung); assay type: functional, cell-based
[34] = biological target: RAC-alpha serine/threonine-protein kinase (Homo sapiens, UniProt P31749); assay: Inhibition of Protein kinase B, Akt-1
[35] = biological target: Ribosomal protein S6 kinase (P70S6K) (Homo sapiens) (UniProt Q9UBS0+P23443); assay: Inhibition of Ribosomal protein S6 kinase (p70S6K) at 500 nM; assay type: protein-complex assay; parameters: scale not given: the % may be the effect or the level left; how it was run: as §1
[36] = biological target: Protein kinase C theta type (Homo sapiens) (UniProt Q04759); assay: Inhibition of Protein kinase C theta at 500 nM; parameters: scale not given: the % may be the effect or the level left; how it was run: as §1
[37] = biological target: Calcium/calmodulin-dependent protein kinase type IV (Homo sapiens) (UniProt Q16566); assay: Inhibition of Calcium/calmodulin-dependent protein kinase type IV at 500 nM; parameters: scale not given: the % may be the effect or the level left; how it was run: as §2
[38] = biological target: Mitogen-activated protein kinase 1 (Homo sapiens) (UniProt P28482); assay: Inhibition of Mitogen-activated protein kinase 2 at 100 nM; parameters: scale not given: the % may be the effect or the level left; how it was run: as §2
[39] = biological target: Cyclin-dependent kinase 2/cyclin E (Homo sapiens, UniProt P24941); assay: Inhibitory activity against Cyclin E-cyclin-dependent kinase 2 in enzymatic assay by measuring phosphorylation of RbING; assay type: protein-complex assay
[40] = biological target: Mitogen-activated protein kinase 8 (Homo sapiens) (UniProt P45983); assay: Inhibition of c-Jun N-terminal kinase 1-alpha 1 at 100 nM; parameters: scale not given: the % may be the effect or the level left; how it was run: as §1
HCT-116 = assay: In vitro antiproliferative activity against human carcinoma cell line HCT116 (colon); assay type: functional, cell-based
[41] = biological target: Serine/threonine-protein kinase N2 (Homo sapiens) (UniProt Q16513); assay: Inhibition of PRK2 at 100 nM; parameters: scale not given: the % may be the effect or the level left; how it was run: as §2
TGF-beta receptor type-2 = TGF-beta receptor type-2 (Homo sapiens, UniProt P37173); assay: Inhibition of TGF-beta type II receptor

T2 sequence (Q00535 whole entry): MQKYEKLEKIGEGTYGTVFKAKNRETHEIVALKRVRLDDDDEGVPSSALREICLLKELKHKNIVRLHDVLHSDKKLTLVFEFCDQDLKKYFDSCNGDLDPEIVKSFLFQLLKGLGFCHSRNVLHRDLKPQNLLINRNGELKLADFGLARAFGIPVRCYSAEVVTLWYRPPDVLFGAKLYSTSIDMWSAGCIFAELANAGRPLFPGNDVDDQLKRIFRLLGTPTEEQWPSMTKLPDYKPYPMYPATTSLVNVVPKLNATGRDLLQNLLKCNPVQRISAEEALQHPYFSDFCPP
T2 sequence (Q15078 99-307 partner limits assumed): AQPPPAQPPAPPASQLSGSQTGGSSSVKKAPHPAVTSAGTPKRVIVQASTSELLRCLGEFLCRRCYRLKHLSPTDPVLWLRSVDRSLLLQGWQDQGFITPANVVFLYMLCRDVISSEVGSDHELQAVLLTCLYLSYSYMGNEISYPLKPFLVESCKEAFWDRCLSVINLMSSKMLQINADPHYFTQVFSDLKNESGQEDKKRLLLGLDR
Cyclin-dependent kinase 4 (Homo sapiens), sequence (P11802 whole entry): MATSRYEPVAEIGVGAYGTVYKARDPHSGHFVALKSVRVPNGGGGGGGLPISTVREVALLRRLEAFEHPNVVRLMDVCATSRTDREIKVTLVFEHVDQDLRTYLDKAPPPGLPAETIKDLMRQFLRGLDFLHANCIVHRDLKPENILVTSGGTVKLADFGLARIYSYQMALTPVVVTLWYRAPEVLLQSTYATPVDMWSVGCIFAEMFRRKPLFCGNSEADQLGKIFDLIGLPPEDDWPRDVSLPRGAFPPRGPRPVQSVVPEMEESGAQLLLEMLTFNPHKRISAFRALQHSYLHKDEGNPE
Dual specificity mitogen-activated protein kinase kinase 1 (Homo sapiens), sequence (Q02750 whole entry): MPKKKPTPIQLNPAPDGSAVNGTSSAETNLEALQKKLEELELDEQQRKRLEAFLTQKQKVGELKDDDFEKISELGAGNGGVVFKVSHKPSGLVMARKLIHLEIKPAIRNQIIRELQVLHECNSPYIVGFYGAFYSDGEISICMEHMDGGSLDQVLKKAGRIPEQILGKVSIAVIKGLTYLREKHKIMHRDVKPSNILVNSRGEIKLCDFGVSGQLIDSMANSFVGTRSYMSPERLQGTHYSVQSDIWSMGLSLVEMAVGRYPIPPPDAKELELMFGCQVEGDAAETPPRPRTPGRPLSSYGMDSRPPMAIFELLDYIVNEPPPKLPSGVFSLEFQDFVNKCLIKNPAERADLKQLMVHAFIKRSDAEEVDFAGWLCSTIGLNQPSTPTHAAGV
Serine/threonine-protein kinase Chk2 (Homo sapiens), sequence (O96017 whole entry): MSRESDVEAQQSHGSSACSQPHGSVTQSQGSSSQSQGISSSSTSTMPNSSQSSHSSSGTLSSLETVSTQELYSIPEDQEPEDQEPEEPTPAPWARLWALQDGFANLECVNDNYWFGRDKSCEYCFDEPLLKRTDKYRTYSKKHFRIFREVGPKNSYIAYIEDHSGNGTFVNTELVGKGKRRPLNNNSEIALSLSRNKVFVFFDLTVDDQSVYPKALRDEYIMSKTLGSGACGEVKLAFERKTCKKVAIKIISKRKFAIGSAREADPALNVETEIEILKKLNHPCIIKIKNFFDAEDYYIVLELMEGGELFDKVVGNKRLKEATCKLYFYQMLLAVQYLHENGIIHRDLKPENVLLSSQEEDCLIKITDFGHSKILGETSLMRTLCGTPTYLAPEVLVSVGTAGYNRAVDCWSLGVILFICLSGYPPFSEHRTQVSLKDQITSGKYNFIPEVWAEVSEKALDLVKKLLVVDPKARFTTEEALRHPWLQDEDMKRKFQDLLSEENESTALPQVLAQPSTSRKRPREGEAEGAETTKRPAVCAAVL
Inhibitor of nuclear factor kappa-B kinase subunit beta (Homo sapiens), sequence (O14920 whole entry): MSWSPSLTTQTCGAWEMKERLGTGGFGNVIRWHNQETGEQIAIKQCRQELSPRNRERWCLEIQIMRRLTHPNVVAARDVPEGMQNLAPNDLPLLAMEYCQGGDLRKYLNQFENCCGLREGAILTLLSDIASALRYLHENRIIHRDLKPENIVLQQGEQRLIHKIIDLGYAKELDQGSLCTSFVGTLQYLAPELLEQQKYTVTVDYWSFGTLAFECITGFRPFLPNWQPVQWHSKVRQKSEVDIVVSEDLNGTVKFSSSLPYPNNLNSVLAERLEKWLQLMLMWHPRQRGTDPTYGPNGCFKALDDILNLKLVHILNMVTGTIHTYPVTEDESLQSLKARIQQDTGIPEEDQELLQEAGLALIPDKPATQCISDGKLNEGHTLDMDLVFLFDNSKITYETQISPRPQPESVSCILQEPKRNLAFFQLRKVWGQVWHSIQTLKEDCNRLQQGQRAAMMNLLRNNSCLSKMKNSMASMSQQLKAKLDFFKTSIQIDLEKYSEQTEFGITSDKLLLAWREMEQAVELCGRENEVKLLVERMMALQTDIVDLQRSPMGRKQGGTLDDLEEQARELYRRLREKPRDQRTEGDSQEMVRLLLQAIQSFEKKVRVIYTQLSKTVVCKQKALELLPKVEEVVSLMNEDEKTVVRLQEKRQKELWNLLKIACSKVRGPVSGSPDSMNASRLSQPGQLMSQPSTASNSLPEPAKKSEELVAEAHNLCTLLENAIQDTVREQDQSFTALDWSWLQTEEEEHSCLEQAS
Mitogen-activated protein kinase 10 (Homo sapiens), sequence (P53779 whole entry): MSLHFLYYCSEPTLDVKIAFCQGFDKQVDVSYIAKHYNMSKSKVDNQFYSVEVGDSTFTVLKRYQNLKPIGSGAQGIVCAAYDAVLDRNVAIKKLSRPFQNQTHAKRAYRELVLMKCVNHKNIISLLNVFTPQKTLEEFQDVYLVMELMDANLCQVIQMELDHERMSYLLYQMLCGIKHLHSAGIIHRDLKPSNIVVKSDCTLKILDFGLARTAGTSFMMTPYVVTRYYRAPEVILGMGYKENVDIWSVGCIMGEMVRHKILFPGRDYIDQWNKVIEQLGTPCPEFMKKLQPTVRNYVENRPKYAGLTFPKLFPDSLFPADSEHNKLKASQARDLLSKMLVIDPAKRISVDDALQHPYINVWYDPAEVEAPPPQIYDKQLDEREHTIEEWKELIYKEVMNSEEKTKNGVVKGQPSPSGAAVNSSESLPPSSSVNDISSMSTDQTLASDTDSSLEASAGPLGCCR
Protein kinase C theta type (Homo sapiens), sequence (Q04759 whole entry, looked up): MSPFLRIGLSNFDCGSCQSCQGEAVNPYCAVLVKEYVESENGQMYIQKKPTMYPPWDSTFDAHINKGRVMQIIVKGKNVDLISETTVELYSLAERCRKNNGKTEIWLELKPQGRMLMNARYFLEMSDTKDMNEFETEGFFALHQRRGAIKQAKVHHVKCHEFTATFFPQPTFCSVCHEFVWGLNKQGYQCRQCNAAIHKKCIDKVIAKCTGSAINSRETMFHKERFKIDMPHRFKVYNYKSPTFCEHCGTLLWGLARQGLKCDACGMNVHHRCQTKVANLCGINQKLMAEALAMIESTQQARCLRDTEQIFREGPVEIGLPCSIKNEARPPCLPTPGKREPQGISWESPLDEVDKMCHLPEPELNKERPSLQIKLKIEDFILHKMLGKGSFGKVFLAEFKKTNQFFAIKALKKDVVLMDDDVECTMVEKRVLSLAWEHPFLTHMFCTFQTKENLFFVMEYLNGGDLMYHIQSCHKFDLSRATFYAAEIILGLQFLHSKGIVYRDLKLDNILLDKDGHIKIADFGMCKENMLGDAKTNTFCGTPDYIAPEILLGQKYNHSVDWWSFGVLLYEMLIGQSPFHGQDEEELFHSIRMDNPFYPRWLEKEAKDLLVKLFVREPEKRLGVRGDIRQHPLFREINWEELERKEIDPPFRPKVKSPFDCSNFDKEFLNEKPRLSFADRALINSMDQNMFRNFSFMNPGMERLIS
Mitogen-activated protein kinase 1 (Homo sapiens), sequence (P28482 whole entry): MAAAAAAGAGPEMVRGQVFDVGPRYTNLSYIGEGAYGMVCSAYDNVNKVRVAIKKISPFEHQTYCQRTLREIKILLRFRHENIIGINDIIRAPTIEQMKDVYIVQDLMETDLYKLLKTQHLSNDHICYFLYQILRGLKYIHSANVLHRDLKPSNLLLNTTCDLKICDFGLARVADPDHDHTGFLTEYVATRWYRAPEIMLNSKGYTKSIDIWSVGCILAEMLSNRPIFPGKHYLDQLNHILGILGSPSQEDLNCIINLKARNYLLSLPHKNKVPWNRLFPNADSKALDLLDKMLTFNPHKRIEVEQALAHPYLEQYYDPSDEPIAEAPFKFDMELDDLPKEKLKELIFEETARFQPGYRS
Serine/threonine-protein kinase Chk1 (Homo sapiens), sequence (O14757 whole entry): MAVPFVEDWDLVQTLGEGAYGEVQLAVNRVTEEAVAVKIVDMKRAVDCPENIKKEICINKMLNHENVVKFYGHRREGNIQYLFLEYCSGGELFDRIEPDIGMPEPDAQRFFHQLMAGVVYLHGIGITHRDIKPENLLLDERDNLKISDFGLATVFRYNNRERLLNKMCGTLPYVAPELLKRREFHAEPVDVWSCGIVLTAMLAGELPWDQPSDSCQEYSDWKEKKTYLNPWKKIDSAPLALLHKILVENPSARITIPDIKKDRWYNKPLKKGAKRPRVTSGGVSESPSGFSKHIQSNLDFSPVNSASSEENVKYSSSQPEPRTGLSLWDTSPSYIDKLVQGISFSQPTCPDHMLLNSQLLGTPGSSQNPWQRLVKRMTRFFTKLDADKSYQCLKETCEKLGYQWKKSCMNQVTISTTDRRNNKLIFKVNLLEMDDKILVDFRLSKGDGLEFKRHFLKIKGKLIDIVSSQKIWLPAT
Mitogen-activated protein kinase 14, sequence (Q16539 whole entry): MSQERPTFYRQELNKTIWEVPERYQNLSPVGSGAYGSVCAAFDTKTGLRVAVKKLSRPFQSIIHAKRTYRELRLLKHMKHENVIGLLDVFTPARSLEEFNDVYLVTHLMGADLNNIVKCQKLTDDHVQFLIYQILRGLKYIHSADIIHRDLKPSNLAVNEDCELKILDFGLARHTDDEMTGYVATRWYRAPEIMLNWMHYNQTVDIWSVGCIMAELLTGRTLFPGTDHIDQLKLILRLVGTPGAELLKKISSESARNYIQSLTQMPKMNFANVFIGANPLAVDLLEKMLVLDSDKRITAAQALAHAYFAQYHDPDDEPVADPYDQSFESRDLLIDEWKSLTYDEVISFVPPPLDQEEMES

Control [1]: 82% | Control [2]: 65% | Control [3]: 84% | Control [4]: 104% | Control [5]: 106% | Control [6]: 53% | Control [7]: 120% | Control [8]: 100% | Control [9]: 107% | IC50 [10]: 49 nM | Control [11]: 105% | IC50 [12]: 20200 nM | Control [13]: 98% | inhibition [14]: 45% | Control [15]: 68% | inhibition [16]: 83% | Control [17]: 70% | Control [18]: 42% | IC50 [19]: 2930 nM | Control [20]: 104% | Control [21]: 92% | Control [22]: 63% | Control [23]: 14% | Control [24]: 89% | Control [25]: 94% | Control [26]: 84% | Control [27]: 95% | Control [28]: 87% | Control [29]: 94% | Control [30]: 70% | Control [31]: 100% | Control [32]: 62% | Control [33]: 97% | IC50 (NCI-H460): 1670 nM | IC50 [34]: 5480 nM | Control [35]: 85% | Control [36]: 58% | Control [37]: 102% | Control [38]: 103% | IC50 [39]: 1030 nM | Control [40]: 99% | IC50 (HCT-116): 1050 nM | Control [41]: 97% | IC50 (TGF-beta receptor type-2): > 20000 nM
Structure (SMILES): Cn1ccc2ccc3c4[nH]c5c(CCCN[C@H]6CC[C@H](O)CC6)cccc5c4c4c(c3c21)C(=O)NC4=O
